# Results taken from ChEMBL document CHEMBL1125333, “Predictive binding of beta-carboline inverse agonists and antagonists via the CoMFA/GOLPE approach” (J Med Chem, 1992).
# Target: GABA-A receptor; anion channel
# Experiment: In vitro binding affinity at benzodiazepine receptor of rat cerebral cortical membranes by [3H]diazepam displacement.
# Procedure, shortened: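 Rat cerebral cortex homogenised in 50 mM Tris-HCl pH 7.4, centrifuged at 20000g at 4 °C and washed three times. Membranes incubated with drug and 2 nM [3H]diazepam (final) for 120 min at 4 °C, then filtered and washed with ice-cold buffer. Nonspecific binding measured with 10 μM flunitrazepam (final). IC50 estimated from Hill plots.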
row,Structure (SMILES),IC50
1,CC(C)COc1cc2c(cn1)[nH]c1ccccc12,0.093 µM
2,c1ccc(CNc2cc3c(cn2)[nH]c2ccccc23)cc1,> 1.28 µM
3,Nc1cc2c(cn1)[nH]c1ccccc12,> 25 µM
4,c1ccc(COc2cc3c4ccccc4nc-3c[nH]2)cc1,> 1 µM

# Continued, values first:
row,IC50,Structure (SMILES)
1,0.104 µM,CC(C)(C)COc1cc2c3ccccc3nc-2c[nH]1
2,0.358 µM,CC(C)(C)C(=O)c1cc2c3ccccc3nc-2c[nH]1
3,0.471 µM,CCC(C)Oc1cc2c3ccccc3nc-2c[nH]1 (configuration not stated)
4,0.535 µM,CC(C)CCOc1cc2c3ccccc3nc-2c[nH]1

# Species: Mus musculus
# Experiment: Tested for convulsive activity in pentylenetetrazole injected mice
# Format: functional
row,Structure (SMILES),ED50
1,CCOC(=O)c1cc2c(cn1)[nH]c1ccccc12,3.2 mg/kg
2,COc1cc2c(cn1)[nH]c1ccccc12,6 mg/kg
3,CCOc1cc2c(cn1)[nH]c1ccccc12,7 mg/kg
4,COC(=O)c1cc2c(cn1)[nH]c1ccccc12 [BETA-CCM],10 mg/kg
